Assay results taken from ChEMBL document CHEMBL1131724, “The structure-based design and synthesis of selective inhibitors of Trypanosoma cruzi dihydrofolate reductase” (Bioorg Med Chem Lett, 1999).

How the values were obtained:
[1] = In vitro activity against the amastigote stage of the parasite cultured in mouse fibroblasts (L-6 cells); assay type: functional, cell-based
Summary of the method: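 L-6 mouse fibroblasts seeded, infected next day with trypomastigote T. cruzi expressing beta-galactosidase; after two days medium replaced with serial drug dilutions; four-day incubation; chlorophenol red beta-D-galactopyranoside substrate added, absorbance read at 540 nm 2-6 h later to quantify parasite growth; IC50 determined.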

[2] = Selectivity for Trypanosoma cruzi dihydrofolate reductase compared to human dihydrofolate reductase
Dihydrofolate reductase = biological target: T1, Dihydrofolate reductase (Homo sapiens, UniProt P00374); experiment: Inhibitory activity against dihydrofolate reductase in humans
T1 sequence (P00374 whole entry): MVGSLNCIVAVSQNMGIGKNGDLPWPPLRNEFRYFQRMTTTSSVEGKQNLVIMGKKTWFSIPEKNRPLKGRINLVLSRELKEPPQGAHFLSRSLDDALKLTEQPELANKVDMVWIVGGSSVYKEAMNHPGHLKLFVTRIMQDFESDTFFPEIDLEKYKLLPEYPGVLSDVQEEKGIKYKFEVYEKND

Row | Selectivity [2] | Ki (Dihydrofolate reductase) | SMILES | IC50 [1]
1 |  |  | CCOC(=O)CCCN(Cc1cnc2nc(N)nc(N)c2n1)c1ccc(C(=O)NC(CCC(=O)OCC)C(=O)OCC)cc1 (stereo not given) | 61 µM
2 | 8.71 | 0.485 µM | CCOC(=O)CCCCCN(Cc1cnc2nc(N)nc(N)c2n1)c1ccc(C(=O)NC(CCC(=O)OCC)C(=O)OCC)cc1 (stereo not given) | 53.5 µM
3 | 9.9 | 0.453 µM | CCOC(=O)CCCCN(Cc1cnc2nc(N)nc(N)c2n1)c1ccc(C(=O)NC(CCC(=O)OCC)C(=O)OCC)cc1 (stereo not given) | 38.8 µM
4 | 8.9 | 0.00163 µM | Nc1nc(N)c2nc(CN(CCCCCC(=O)O)c3ccc(C(=O)NC(CCC(=O)O)C(=O)O)cc3)cnc2n1 (stereo not given) | 11.5 µM
5 |  |  | Nc1nc(N)c2nc(CN(CCCC(=O)O)c3ccc(C(=O)NC(CCC(=O)O)C(=O)O)cc3)cnc2n1 (stereo not given) | > 171 µM
6 | 11.1 | 0.00145 µM | Nc1nc(N)c2nc(CN(CCCCC(=O)O)c3ccc(C(=O)NC(CCC(=O)O)C(=O)O)cc3)cnc2n1 (stereo not given) | > 167 µM
7 |  |  | CN(Cc1cnc2nc(N)nc(N)c2n1)c1ccc(C(=O)N[C@@H](CCC(=O)O)C(=O)O)cc1 [METHOTREXATE] | 9.2 µM
